Bioassay records (PubChem BioAssay)
MT stabilizer: stabilizes microtubules in HeLa cells | HeLa tubulin immunostaining HCS, 24 h; share of cells brighter than vehicle mean+2SD | AID 2205 | % tubulin-high responders, % at 10 µM | 200,000 tested, 0.83% active;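 active = plate Z-score above 3 for both tubulin-high and condensed-nucleus cell shares, with cell loss under 80%, at 10 µM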;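 note: anti alpha tubulin signal scored within the nucleus-defined area of each cell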
Rad51 HR inh: blocks human Rad51 in homologous recombination. inhibition, % at 10 µM. hRad51 DNA strand exchange, fluorescence dequenching. 200,000 tested, 0.085% active. AID 1385. Q06609;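 active = inhibition above 40% at the single screening dose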;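 note: 0% = DMSO control wells and 100% = blanks with heterologous ssDNA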
Target sequence (Q06609 whole entry, looked up): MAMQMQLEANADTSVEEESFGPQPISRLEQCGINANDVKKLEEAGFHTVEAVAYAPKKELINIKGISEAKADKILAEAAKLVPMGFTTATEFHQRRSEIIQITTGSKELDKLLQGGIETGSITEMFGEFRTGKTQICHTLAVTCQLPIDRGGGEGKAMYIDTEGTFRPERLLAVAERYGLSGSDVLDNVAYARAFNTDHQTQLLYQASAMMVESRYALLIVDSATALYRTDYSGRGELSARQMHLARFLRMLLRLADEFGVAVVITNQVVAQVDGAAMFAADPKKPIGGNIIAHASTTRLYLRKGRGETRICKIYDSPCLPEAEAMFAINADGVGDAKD
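Assay system: Human Rad51 nucleoprotein filaments preassembled on unlabelled ssDNA | Reagent: Donor/quencher-labelled 47-bp dsDNA substrate | Doses: One concentration, 10 µM final | Times: 37 °C 15-min filament assembly, 30-min compound preincubation, 15-min exchange | Technique: Fluorescein emission 520 nm, excitation 485 nm | Benchmarks: Plate control and blank wells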
bCat nuc transl: modulators of beta-catenin nuclear translocation; HeLa beta-catenin nuclear translocation, immunofluorescence imaging; nuclear translocation activity, % at 5 µM; 190,000 tested, 0.3% active; AID 1665;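 active = nuclear translocation activity above 50% at 5 µM, with a well cell count of 50 or more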;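 note: per-cell ratio of nuclear to cytoplasmic median beta-catenin stain intensity; plate controls were DMSO negative control for no effect and GSK-3 inhibitor IX positive control for full effect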
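Signal – beta-catenin immunofluorescence imaging with DAPI · Test system – human HeLa cell line · Dosing – 5 µM primary single dose, 0.1% DMSO, 0.02–20 µM confirmation series · Measure – % activation, nuclear-to-cytoplasmic median beta-catenin signal ratio per cell · Incubation – 24 h compound exposure at 37°C, 5% CO2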
Dynein transport: dynein cargo transport inhibition. 220,000 tested, 0.47% active. z-score, hits read low. 3617.4 mouse cells, GR-EGFP nuclear translocation imaging; test concentration mostly 20 µM; stimulated with dexamethasone, 1 µM; stronger effect = lower value. AID 1381;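 active = plate z-score of nuclear minus cytoplasmic receptor signal below a set negative limit, without overly bright fluorescence or cell loss, cut at about -3.5 in these data, passing the limit was not always enough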;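 note: z-score of nuclear minus cytoplasmic ring GR-EGFP intensity difference per well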
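Buffer or medium: tet-free medium with charcoal-stripped serum / Also added: dexamethasone agonist, 1.0 µM final, for 30 min / Timing: induction 48 h, compound 1 h, agonist 30 min / Measured by: high-content fluorescence imaging after fixation / Read-out: nuclear-to-cytoplasmic GR-EGFP distribution per well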
Tb hexokinase: blocks Trypanosoma brucei hexokinase 1 activity; recombinant TbHK1, G6PDH-coupled NADH A340; inhibition, % at 10 µM; 220,000 tested, 0.11% active;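 active = inhibition of 50% or more in the single-dose primary screen; inactive = inhibition below 50%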
* = called active by the depositor; i = inactive; x = no result given; ! = not confirmed by another sample. An excerpt weighted towards active compounds, which were near 1.5% of everything screened.

SMILES	MT stabilizer	Rad51 HR inh	bCat nuc transl	Dynein transport	Tb hexokinase
CCOC(=O)Cn1c(=O)c2c(nc(Br)n2CC(=O)OCC)n(C)c1=O	5.7	x	-1.6	-0.662	8.4
O=C1N/C(=C/c2cccs2)C(=O)N1Cc1ccccc1F	1.5	2.7	-5.2	0.28	-10.0
Cc1ccc(C2CC(c3ccccc3)=NN2C(=S)Nc2ccccc2)o1 (stereo unspecified)	49.7*	-4.7	x	-1.06	-25.9
COC(=O)C1=C(Nc2ccc(C)cc2)C=C(C)C(C(=O)OC)C1c1ccc(OC)cc1 (stereo unspecified)	31.2*	2.5	72.4*	0.143	12.4
O=c1cc(Nc2ccc3c(c2)OCCO3)[nH]c(=O)n1C1CCCCC1	48.7*	-1.8	0.3	0.974	1.9
NC(=O)c1cc2c3ccccc3ccn2c1-c1ccccc1	x	-27.3	101.5*	-1.35	-16.0
CCOC(=O)C1CCN(C(=O)c2ccco2)CC1	2.1	76.5*	-11.1	0.913	-1.2
CC(C)CN1CCN(Cc2nc(C(C)C)cs2)CC1CCO (stereo unspecified)	1.4	x	3.2	-0.388	6.2
CCN(CC)Cc1cc2[nH]c3c4ccc(Cl)cc4ncc3c2cc1OC	x	x	0.0	0.175	-12.2
O=C(Cn1cnc2ccccc2c1=O)Nc1ccc(S(=O)(=O)N2CCCC2)cc1	1.5	-5.4	-3.9	-0.756	-5.4
Cn1c(=O)c2c(nc(SC3C(=O)CC(C)(C)CC3=O)n2C)n(C)c1=O	x	6.8	-3.3	x	x
Cc1ccc(S(=O)(=O)NC(=NCC(=O)O)c2ccccc2)cc1	2.1	-10.9	-5.6	-0.923	7.1
CCN1CCN(c2cc(N3CCc4ccccc4C3)c(F)cc2[N+](=O)[O-])CC1	7.4	-3.0	-2.9	-1.82	-7.5
O=c1oc2cc(Oc3c([N+](=O)[O-])cc(C(F)(F)F)cc3[N+](=O)[O-])ccc2c2c1CCCC2	2.9	-5.2	0.9	-3.78*	-4.6
CC(C)C[C@H](N)c1nnc(S(=O)(=O)Cc2ccc(F)cc2)o1	2.5	0.1	1.0	-3.73*	-2.3
COC(=O)c1ccccc1NC(=O)c1cccc(COc2ccccc2Cl)c1	46.0*	-10.5	122.6*	-0.523	-10.7
C=CCOc1ccc2nc(NC(=O)OC)[nH]c2c1	38.1*	-5.0	109.0*	-0.631	-5.0
O=C(CSc1nncn1-c1ccccc1)c1c[nH]c2ccccc12	2.4	-4.3	1.4	1.19	-2.4
COc1ccc2c(c1)c(=O)c(C(=O)c1ccccc1)cn2Cc1ccc(C)cc1	21.6*	-3.1	4.7	-0.582	-12.4
O=C(/C=C/c1ccco1)NC(=S)Nc1cccc([N+](=O)[O-])c1	15.0*	-9.5	1.5	0.0678	-8.3
COc1ccc(C2C3=C(CC(C)(C)CC3=O)Nc3cc4c(cc32)OCO4)cc1 (stereo unspecified)	2.1	-9.1	1.5	0.297	-15.3
CC1CCCC(C)N1S(=O)(=O)c1ccc(NC(=O)CCn2cnc3ccccc3c2=O)cc1 (stereo unspecified)	1.7	126.2*	3.2	-0.0936	-9.5
COc1cc(OC)c(C2=NOC(C(=O)NCc3cccs3)C2)cc1Cl (stereo unspecified)	19.4*	0.8	23.8	-0.963	6.0
COc1ccc2nc(SCC(=O)N3CC(=O)Nc4ccccc43)c(C#N)cc2c1	26.8*	3.8	x	0.923	-8.0
CC(C)(C)NC(=O)CSc1nc(-c2ccccc2)c(-c2ccccc2)[nH]1	15.0*	x	-1.0	-0.914	-3.6
SMILES	MT stabilizer	Rad51 HR inh	bCat nuc transl	Dynein transport	Tb hexokinase
C=CCOC(=O)C1=C(C)N=c2s/c(=C3\C(=O)N(CC(=O)O)c4ccccc43)c(=O)n2C1c1ccc(OC)cc1 (stereo unspecified)	x	10.4	-0.4	-0.134	13.7
CCSc1nnc(NC(=O)C2CCN(S(=O)(=O)c3cc(C(F)(F)F)ccc3Cl)CC2)s1	4.3	x	-1.0	-0.63	1.9
COc1ccc(C2=NOC(COc3ccc4c(C)cc(=O)oc4c3)C2)c(OC)c1 (stereo unspecified)	x	7.5	1.7	-0.464	-8.2
COc1ccc(-c2nnc(SCC(=O)NC3CCCc4ccccc43)n2N)cc1 (stereo unspecified)	3.7	0.6	-1.1	-0.825	0.0
COc1ccc(C(=O)N/N=C/c2ccc(OC)c(CSc3ccccn3)c2)cc1	3.2	x	-0.7	-0.624	-3.1
Cc1ccc(Nc2nc(-c3c(C)nc4ccccn34)cs2)cc1	16.9*	-0.3	111.8*	0.32	-15.5
Cc1cc(C(=O)N2CCCC(C(=O)c3cccc4ccccc34)C2)nc(C)n1 (stereo unspecified)	2.6	x	-0.1	2.47	-7.5
N#Cc1ccccc1Sc1ccccc1C(=O)OCc1nnc(-c2ccccc2)o1	5.0	-3.7	-5.0	0.944	58.1*
O=C(Nc1ccccn1)c1ccc2nc(-c3ccccc3)c(-c3ccccc3)nc2c1	3.2	6.5	-0.3	-0.592	-9.9
COc1cc(C(=O)c2c(C)c(CCC#N)n3ccccc23)cc(OC)c1OC	19.5*	6.6	61.0*	-0.308	-13.7
COc1ccc(C(=O)C(/C=N/O)=N/Nc2ccc(F)cc2)cc1	3.8	18.5	1.8	-0.579	-12.1
Cc1ccc(S(=O)(=O)N=Nc2c(O)[nH]c3ccccc23)cc1	2.7	9.9	-0.7	2.03	-14.3
CCOC(=O)c1[nH]c(C)c(C(=O)Nc2cc(Cl)ccc2C)c1C	38.1*	-2.6	58.1*	0.462	3.3
C=CCNc1nc(C)c(C(C)=O)cc1C#N	1.2	5.4	2.5	-0.215	-20.3
Cc1cc(C)c2nc(SCC(=O)N3CC(=O)Nc4ccccc43)c(C#N)cc2c1	10.1	x	43.9	-1.7	-3.1
Cc1ccc2nc(NC(=O)C3CCN(S(=O)(=O)c4cc([N+](=O)[O-])ccc4Cl)CC3)sc2c1	4.6	0.7	x	-0.194	6.7
CCOC(=O)C1=C(C)NC2=C(C(=O)OC2)C1c1ccccc1 (stereo unspecified)	27.5	-7.2	81.3*	-0.278	-14.4
O=C(CCn1cnc(-c2ccccc2)c1-c1ccccc1)N/N=C/c1ccc(O)cc1	23.1*	9.2	5.7	0.321	-2.2
CCOC(=O)C(=O)N=Nc1c(O)n(C)c2ccccc12	2.1	-0.5	-0.1	-0.284	-20.5
COc1ccc(-c2nnc(SCC(=O)Nc3sc4c(c3C#N)CCCC4)n2-c2ccccc2)cc1	20.1*	0.2	1.1	0.0379	0.7
C=C(C)COc1ccc(-c2[nH]ncc2-c2ccc(OC)c(OC)c2)c(O)c1	58.1*	1.6	-1.4	-0.175	1.9
Nc1ccc(/C=C/C(=O)c2ccco2)cc1	2.3	-47.4	x	3.55	14.8
C=CCNC(=S)Nc1sc2c(c1C(=O)OCC)CCN(C(=O)OCC)C2	3.3	-13.6	-2.0	1.23	-8.3
Cc1c2cc(O)c(=O)cc-2oc2cc(O)c(O)cc12	3.1	-317.8	-3.1	-5.34*!	5.6
CCOC(=O)/C(C(C)=O)=C1/OC(=O)c2ccccc21	1.5	-2.2	-3.0	-0.496	-4.6
O=C(c1ccco1)N1CCN(CC(=O)N2CCCc3c2c(=O)oc2ccc(O)cc32)CC1	4.4	-0.7	-0.8	0.751	-12.6
Cc1cccc(NC(=S)NC(=O)/C=C/c2ccco2)c1	22.1*	x	52.2*	-0.155	-2.2
CCCC(=O)Nc1ccc(NC(=S)NC(=O)c2ccccc2[N+](=O)[O-])cc1	10.1*	1.6	x	0.0869	2.8
